Assay results: ChEMBL document CHEMBL1140930 (J Med Chem, 2009)

Experiments:
K562 = assay: Antiproliferative activity against human K562 cells after 48 hrs; format: functional, cell-based; conditions: K562, 48 h
Procedure, shortened: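 K562 cells (RPMI 1640, 10% FBS, 37 °C, 5% CO2) plated at 2 × 10⁵ cells/mL. Compounds dissolved in DMSO/methanol 1:1, vehicle 0.5%. Cells counted in a Neubauer chamber after 48 h and expressed as % of untreated control. Triplicate wells, three experiments. IC50 from nonlinear regression.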

Tubulin = Tubulin (Sus scrofa, UniProt P02554+P02550); assay: Inhibition of pig brain tubulin polymerization after 30 mins by turbidimetric assay
Procedure, shortened: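 Microtubule protein from porcine brain (80–90% tubulin, 10–20% MAPs), purified by two disassembly/reassembly cycles. Assay buffer: 20 mM PIPES pH 6.8, 80 mM NaCl, 0.5 mM MgCl2, 1 mM EGTA, 1 mM DTT. Protein at 1.2 mg/mL with 0.6 mM GTP final, 1% DMSO final, 37 °C.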

[1] = Antiproliferative activity against human KB/HeLa cells by XTT assay; format: functional, cell-based
Procedure, shortened: (§1)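 XTT metabolic read-out. Cells seeded at 1 × 10³–8 × 10⁴ cells/well for logarithmic growth and exposed to graded concentrations for 48 h. At least two replicates. IC50 from nonlinear regression of dose-response curves. LT12/MDR: rat LT12 with ectopic human MDR-1. L1210/VCR: MDR-1 expressing, MRP-1 negative.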

SK-OV-3 = assay: Antiproliferative activity against human SKOV3 cells by XTT assay; format: functional, cell-based
Procedure, shortened: (§2)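 XTT metabolic-activity read-out of proliferation. Cells were seeded at 1 × 10³-8 × 10⁴ cells/well for logarithmic growth and exposed to a range of compound concentrations for 48 h. IC50 came from nonlinear regression of dose-response curves, with at least two replicates. The P388/Adr subline was doxorubicin-selected with elevated MDR-1.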

SF-268 = assay: Antiproliferative activity against human SF268 cells by XTT assay; format: functional, cell-based; procedure, shortened: as §1
NCI-H460 = assay: Antiproliferative activity against human NCI-H460 cells by XTT assay; format: functional, cell-based; procedure, shortened: as §1
RKO [2] = assay: Antiproliferative activity against human RKO cells by XTT assay; format: functional, cell-based
Procedure, shortened: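 RKO colon cells with ecdysone-inducible p27Kip1. Day 1: plated with or without 3 µM ponasterone A for 24 h, giving G1 arrest when induced (2 × 10⁴ cells/well induced; 6 × 10³ not induced). Day 2: compound added (DMSO control) for 48 h at 37 °C, then standard XTT. At least duplicate. IC50 by nonlinear regression.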

RKO [3] = assay: Antiproliferative activity against human RKO cells containing ecdysone-inducible expression vector of p27kipl by XTT assay; format: functional, cell-based
Procedure, shortened: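 RKO cells carried an ecdysone-inducible p27Kip1 vector and were tested with and without induction. On day 1 they were plated with or without 3 µM ponasterone A, which gives G1 arrest, at 2 × 10⁴ cells/well induced or 6 × 10³ not induced, then held 24 h at 37 °C. Compound was then added for 48 h at 37 °C, followed by a standard XTT assay. IC50 came from nonlinear regression, n ≥ 2.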

[4] = Cell cycle arrest in human KB/HeLa cells assessed as G2/M phase accumulation after 24 hrs by FACS analysis; format: functional, cell-based
Procedure, shortened: (§3)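 Subconfluent KB/HeLa cells exposed to a range of compound concentrations for 24 h at 37 °C, then detached and fixed in 70% ethanol. DNA stained with propidium iodide after RNase digestion and measured by flow cytometry. Cell-cycle phase fractions taken from cell cycle analysis software. At least two replicates.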

[5] = Cell cycle arrest in human KB/HeLa cells assessed as S phase accumulation at 0.3 nM after 24 hrs by FACS analysis; format: functional, cell-based; procedure, shortened: as §3
[6] = Cell cycle arrest in human KB/HeLa cells assessed as G2/M phase accumulation at 0.3 nM after 24 hrs by FACS analysis; format: functional, cell-based; procedure, shortened: as §3
[7] = Cell cycle arrest in human KB/HeLa cells assessed as G1 phase accumulation at 0.3 nM after 24 hrs by FACS analysis; format: functional, cell-based; procedure, shortened: as §3
[8] = Cell cycle arrest in human KB/HeLa cells assessed as S phase accumulation at 1 nM after 24 hrs by FACS analysis; format: functional, cell-based; procedure, shortened: as §3
[9] = Cell cycle arrest in human KB/HeLa cells assessed as G2/M phase accumulation at 1 nM after 24 hrs by FACS analysis; format: functional, cell-based; procedure, shortened: as §3
[10] = Cell cycle arrest in human KB/HeLa cells assessed as G1 phase accumulation at 1 nM after 24 hrs by FACS analysis; format: functional, cell-based; procedure, shortened: as §3
[11] = Cell cycle arrest in human KB/HeLa cells assessed as S phase accumulation at 3.16 nM after 24 hrs by FACS analysis; format: functional, cell-based; procedure, shortened: as §3
[12] = Cell cycle arrest in human KB/HeLa cells assessed as G1 phase accumulation at 3.16 nM after 24 hrs by FACS analysis; format: functional, cell-based; procedure, shortened: as §3
[13] = Cell cycle arrest in human KB/HeLa cells assessed as S phase accumulation at 10 nM after 24 hrs by FACS analysis; format: functional, cell-based; procedure, shortened: as §3
[14] = Cell cycle arrest in human KB/HeLa cells assessed as G2/M phase accumulation at 10 nM after 24 hrs by FACS analysis; format: functional, cell-based; procedure, shortened: as §3
[15] = Cell cycle arrest in human KB/HeLa cells assessed as G1 phase accumulation at 10 nM after 24 hrs by FACS analysis; format: functional, cell-based; procedure, shortened: as §3
[16] = Cell cycle arrest in human KB/HeLa cells assessed as S phase accumulation at 31.6 nM after 24 hrs by FACS analysis; format: functional, cell-based; procedure, shortened: as §3
[17] = Cell cycle arrest in human KB/HeLa cells assessed as G2/M phase accumulation at 31.6 nM after 24 hrs by FACS analysis; format: functional, cell-based; procedure, shortened: as §3
[18] = Cell cycle arrest in human KB/HeLa cells assessed as G1 phase accumulation at 31.6 nM after 24 hrs by FACS analysis; format: functional, cell-based; procedure, shortened: as §3
[19] = Cell cycle arrest in human KB/HeLa cells assessed as S phase accumulation at 100 nM after 24 hrs by FACS analysis; format: functional, cell-based; procedure, shortened: as §3
[20] = Cell cycle arrest in human KB/HeLa cells assessed as G2/M phase accumulation at 100 nM after 24 hrs by FACS analysis; format: functional, cell-based; procedure, shortened: as §3
[21] = Cell cycle arrest in human KB/HeLa cells assessed as G1 phase accumulation at 100 nM after 24 hrs by FACS analysis; format: functional, cell-based; procedure, shortened: as §3
[22] = Cell cycle arrest in human KB/HeLa cells assessed as S phase accumulation at 316 nM after 24 hrs by FACS analysis; format: functional, cell-based; procedure, shortened: as §3
[23] = Cell cycle arrest in human KB/HeLa cells assessed as G2/M phase accumulation at 316 nM after 24 hrs by FACS analysis; format: functional, cell-based; procedure, shortened: as §3
[24] = Cell cycle arrest in human KB/HeLa cells assessed as G1 phase accumulation at 316 nM after 24 hrs by FACS analysis; format: functional, cell-based; procedure, shortened: as §3
[25] = Antiproliferative activity against rat LT12 cells after 48 hrs by XTT assay; format: functional, cell-based; conditions: LT12, 48 h; procedure, shortened: as §2
[26] = Antiproliferative activity against rat LT12 cells ectopic expression of human MDR1 after 48 hrs by XTT assay; format: functional, cell-based; conditions: LT12, 48 h; procedure, shortened: as §1
L1210 = assay: Antiproliferative activity against vincristine-resistance MRP1 negative mouse L1210 cells expressing human MDR1 after 48 hrs by XTT assay; format: functional, cell-based; conditions: L1210, 48 h; procedure, shortened: as §1
P388 [27] = assay: Antiproliferative activity against mouse P388 cells after 48 hrs by XTT assay; format: functional, cell-based; conditions: P388, 48 h; procedure, shortened: as §2
P388 [28] = assay: Antiproliferative activity against doxorubicin-resistant mouse P388 cells expressing MDR1 protein after 48 hrs by XTT assay; format: functional, cell-based; conditions: P388, 48 h; procedure, shortened: as §2
[29] = Cell cycle arrest in human KB/HeLa cells assessed as G2/M phase accumulation at 3.16 nM after 24 hrs by FACS analysis; format: functional, cell-based; procedure, shortened: as §3

COc1cccc(OC)c1OC(=O)C=C1c2ccccc2C(=O)c2ccccc21
IC50 (K562): 1640 nM
IC50 (Tubulin): 10000 nM

COc1ccc(C(=O)C=C2c3ccccc3C(=O)c3ccccc32)c(O)c1OC
IC50 (K562): > 30000 nM
IC50 (Tubulin): > 10000 nM

COc1cc2c(c(OC)c1OC)-c1ccc(OC)c(=O)cc1[C@@H](NC(C)=O)CC2 [COLCHICINE]
IC50 [1]: 10 nM
IC50 (SK-OV-3): 10 nM
IC50 (SF-268): 10 nM
IC50 (NCI-H460): 10 nM
IC50 (RKO [2]): 10 nM
IC50 (RKO [3]): > 3000 nM
EC50 [4]: 14 nM
Activity [5]: 26.6%
Activity [6]: 10.1%
Activity [7]: 63.3%
Activity [8]: 25.4%
Activity [9]: 10%
Activity [10]: 64.7%
Activity [11]: 25.1%
Activity [12]: 64.3%
Activity [13]: 35.7%
Activity [14]: 32.1%
Activity [15]: 32.2%
Activity [16]: 11.9%
Activity [17]: 87.6%
Activity [18]: 0.5%
Activity [19]: 5.1%
Activity [20]: 94.7%
Activity [21]: 0.3%
Activity [22]: 5.2%
Activity [23]: 94.5%
Activity [24]: 0.3%

CC[C@]1(O)C[C@@H]2CN(CCc3c([nH]c4ccccc34)[C@@](C(=O)OC)(c3cc4c(cc3OC)N(C)[C@H]3[C@@](O)(C(N)=O)[C@H](O)[C@]5(CC)C=CCN6CC[C@]43[C@@H]65)C2)C1 [VINDESINE]
IC50 [25]: 200 nM
IC50 [26]: 260 nM
IC50 (L1210): > 5000 nM

COc1ccc(C(=O)C=C2c3ccccc3C(=O)c3ccccc32)c(OC)c1OC
IC50 (K562): 11000 nM
IC50 (Tubulin): > 10000 nM

O=C(C=C1c2ccccc2C(=O)c2ccccc21)c1ccccc1
IC50 (K562): 3600 nM
IC50 (Tubulin): 5000 nM

COc1csc(C(=O)C=C2c3ccccc3C(=O)c3ccccc32)c1
IC50 (K562): 690 nM
IC50 (Tubulin): 2300 nM

COC(=O)Nc1nc2cc(C(=O)c3cccs3)ccc2[nH]1 [NOCODAZOLE]
IC50 [1]: 140 nM
IC50 (RKO [3]): > 10000 nM
IC50 [25]: 6 nM
IC50 [26]: 400 nM
IC50 (L1210): > 5000 nM
IC50 (P388 [27]): 40 nM
IC50 (P388 [28]): > 5000 nM
EC50 [4]: 91 nM
Activity [8]: 23.6%
Activity [9]: 11.1%
Activity [10]: 65.2%
Activity [11]: 24.8%
Activity [29]: 10.6%
Activity [12]: 64.6%
Activity [13]: 25.7%
Activity [14]: 10%
Activity [15]: 64.2%
Activity [16]: 25.7%
Activity [17]: 9.9%
Activity [18]: 64.4%
Activity [19]: 26.1%
Activity [20]: 51.4%
Activity [21]: 22.3%
Activity [22]: 6%
Activity [23]: 93.2%
Activity [24]: 0.9%

CC(=O)O[C@H]1C(=O)[C@@]2(C)[C@H]([C@H](OC(=O)c3ccccc3)[C@]3(O)C[C@H](OC(=O)[C@H](O)[C@@H](NC(=O)c4ccccc4)c4ccccc4)C(C)=C1C3(C)C)[C@]1(OC(C)=O)CO[C@@H]1C[C@@H]2O [PACLITAXEL]
IC50 [1]: 30 nM
IC50 (SK-OV-3): 50 nM
IC50 (SF-268): 50 nM
IC50 (NCI-H460): 70 nM
IC50 (RKO [2]): 20 nM
IC50 (RKO [3]): > 10000 nM
IC50 [25]: 300 nM
IC50 [26]: 50 nM
IC50 (L1210): 70 nM
IC50 (P388 [27]): 70 nM
IC50 (P388 [28]): 50 nM
EC50 [4]: 49 nM
Activity [8]: 26.7%
Activity [9]: 10.1%
Activity [10]: 63.2%
Activity [11]: 27%
Activity [29]: 9.4%
Activity [12]: 63.6%
Activity [13]: 26.6%
Activity [14]: 8.5%
Activity [15]: 64.8%
Activity [16]: 49.9%
Activity [17]: 19%
Activity [18]: 31.1%
Activity [19]: 11%
Activity [20]: 87.9%
Activity [21]: 1.2%
Activity [22]: 8.9%
Activity [23]: 90.8%
Activity [24]: 0.3%

O=C(C=C1c2ccccc2C(=O)c2ccccc21)c1ccc(O)c(O)c1
IC50 [1]: 270 nM
IC50 (SK-OV-3): 160 nM
IC50 (SF-268): 220 nM
IC50 (NCI-H460): 430 nM
IC50 (RKO [2]): 240 nM
IC50 (RKO [3]): > 9000 nM
IC50 (K562): 160 nM
IC50 (Tubulin): 2600 nM

COc1ccc(C(=O)C=C2c3ccccc3C(=O)c3ccccc32)c(OC)c1
IC50 (Tubulin): 900 nM

COc1ccccc1OC(=O)C=C1c2ccccc2C(=O)c2ccccc21
IC50 (K562): 1900 nM
IC50 (Tubulin): 10000 nM
